Test results reported in the array DNA melting data of Ke et al. (doi:10.1101/2024.01.08.574731).

Legend:
[1] = folding enthalpy; higher = less favourable; fluorescence melt of hairpins on a sequencing array, two-state fit; details: sodium 0.088 M
In short: (§1)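 Melting temperature and folding enthalpy were obtained by bootstrapped two-state fitting. Fits used Cy3 fluorescence of library hairpins with annealed Cy3 and quencher oligos on a sequenced MiSeq flow cell, imaged in 50 mM Na-HEPES pH 8.0, 25 mM NaCl in 2.5 °C steps up to 60 °C and normalised to pre-quench Cy3 and control constructs. Four replicates were combined by inverse-variance weighting, and fitted temperatures were raised by 9.35 °C to match UV melts.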

[2] = melting temperature; fluorescence melt of hairpins on a sequencing array, two-state fit, raised by 9.35 °C to match UV melts; details: sodium 0.088 M
In short: as §1

Sequence | folding enthalpy [1] | Tm [2]
GAGTCAGGAAACTGACCC (.(((((....))))).) | -13.4 kcal/mol | 40.5 °C
GCTTTGCGAAAGCTAAGC ((((.((....)).)))) | -28.8 kcal/mol | 62.7 °C
CGCGGAAGAATCCGCG ((((((....)))))) | -32.1 kcal/mol | 69 °C
GAGTAAGGAAACTCACTC ((((.((....)).)))) | -14.8 kcal/mol | 24.8 °C
GCGCAGCGAAAGCAGAGC ((.(.((....)).).)) | -15.7 kcal/mol | 54.6 °C
GCATTGGCGAAAGCCTGC (((..(((....)))))) | -15.1 kcal/mol | 44.3 °C
GATGATACGAAAGTAATC (((..(((....)))))) | -16.5 kcal/mol | 27.5 °C
GCTAGTACGAAAGTAAGC (((..(((....)))))) | -14.7 kcal/mol | 28.2 °C
GCGGTTGGAAACGACTGC ((.((.(....).)).)) | -15.3 kcal/mol | 37.8 °C
GCAAATGAAAATTTGC ((((((....)))))) | -45.3 kcal/mol | 52.3 °C
GAATACGAAAGTATTTTC ((((((....)))..))) | -19.9 kcal/mol | 36.9 °C
GGAGACGAAAGTCGCTCC ((((((....)))..))) | -13 kcal/mol | 42.4 °C
GGCCTTGGAAACAAGGTC (.(((((....))))).) | -34.4 kcal/mol | 55.7 °C
GATCTCAAATGAGATC ((((((....)))))) | -37.8 kcal/mol | 50 °C
GATTTAGAAATAAATC ((((((....)))))) | -18.8 kcal/mol | 34.4 °C
CGGTATCGGAAACGACCG (((..(((....)))))) | -27.8 kcal/mol | 36.3 °C
GATCAGTTACTGATC ((((((...)))))) | -41.7 kcal/mol | 51.4 °C
GATCGACGTATCGATC ((((((....)))))) | -56.4 kcal/mol | 51.2 °C
GCGCGTGGAAACACGCAC (.(((((....))))).) | -9.64 kcal/mol | 54.7 °C
GCGTAGGCGAAAGCCCGC (((..(((....)))))) | -19.7 kcal/mol | 61.9 °C
GAGCAACGAAAGTTACTC (((.(((....))).))) | -26.2 kcal/mol | 42.9 °C
GTGCACTCGAAAGAGCAC (((..(((....)))))) | -27.8 kcal/mol | 45.2 °C
GATCAACCCATTGATC ((((((....)))))) | -31.8 kcal/mol | 44.8 °C

Sequence | folding enthalpy [1] | Tm [2]
GATCGGCGGCCGATC ((((((...)))))) | -49.3 kcal/mol | 58.1 °C
GTCAGCGAAAGCTAAGAC ((((((....)))..))) | -16.7 kcal/mol | 41.5 °C
GTGGGGGGAAACCCCTGC (..((((....))))..) | -11.5 kcal/mol | 42.3 °C
GGGTTGGGAAACCAGTCC ((..(((....)))..)) | -16.4 kcal/mol | 38 °C
GGCCACGAAAGTGACGCC ((((((....)))..))) | -21.7 kcal/mol | 52.1 °C
GATACCGAAAGGTAGATC ((((((....)))..))) | -18.3 kcal/mol | 44.6 °C
GTTGCGGGAAACCGTAGC (.(.(((....))).).) | -24.5 kcal/mol | 36.1 °C
GGCAAAGGAAACCTTGCC (((((.(....).))))) | -31.5 kcal/mol | 49.3 °C
GAATTTGAAAAAATTC ((((((....)))))) | -26.6 kcal/mol | 38.8 °C
CGACCGGAAACGGGTTCG ((((((....)))..))) | -21.4 kcal/mol | 38.9 °C
GCGAGTCTTCGC ((((....)))) | -26.2 kcal/mol | 57.2 °C
GGGAGCGAAAGCTGCCCC ((((((....)))..))) | -12.6 kcal/mol | 58.1 °C
GAAGCTGGAAACAGTTTC (((.(((....))).))) | -27.1 kcal/mol | 41.6 °C
CGAAGGCGGAAACGCTCG (((..(((....)))))) | -20.8 kcal/mol | 37.5 °C
GAAAACGAAAGTTGCTTC ((((((....)))..))) | -19.8 kcal/mol | 33.1 °C
GGAGAAGAAATTCTCC ((((((....)))))) | -27.7 kcal/mol | 47.7 °C
GCTGTGCGAAAGCAGGGC ((..(((....)))..)) | -21.1 kcal/mol | 50.3 °C
GATCTTTGAGAAGATC ((((((....)))))) | -31.6 kcal/mol | 46 °C
GATCCTAATTAGGATC ((((((....)))))) | -45.2 kcal/mol | 52 °C
GCACCTCGAAAGAGTTGC (((.(((....))).))) | -28.1 kcal/mol | 48.6 °C
GATGAGCCGAAAGGCATC (((..(((....)))))) | -10.2 kcal/mol | 33.5 °C
CGTCCGGAAACGGAGACG ((((((....)))..))) | -21.4 kcal/mol | 45.3 °C
GTACGGGGAAACCCATAC (((.(((....))).))) | -21.9 kcal/mol | 35 °C

Sequence | folding enthalpy [1] | Tm [2]
GCGACACGAAAGTGCCGC (((.(((....))).))) | -38.8 kcal/mol | 64.3 °C
GATGGCGGAAACACCACC (.(((.(....).))).) | -14.8 kcal/mol | 30.2 °C
GACACGGGAAACCGCGTC (((.(((....))).))) | -47.8 kcal/mol | 50.9 °C
GATCCGGATACGGATC ((((((....)))))) | -38.8 kcal/mol | 67.9 °C
GTAGTCGAAAGACATTAC ((((((....)))..))) | -9.35 kcal/mol | 23.5 °C
GCGTGGCGAAAGCAAAGC ((.(.((....)).).)) | -17.4 kcal/mol | 52.1 °C
GCATGGCGAAAGCTACGC ((.(.((....)).).)) | -16.4 kcal/mol | 35 °C
GTGATGACGAAAGTCCAC (((..(((....)))))) | -18.4 kcal/mol | 35.1 °C
GCAAGGGGAAACCCCTGC (((.(((....))).))) | -27.4 kcal/mol | 51.1 °C
GCCTACGAAAGTAGCGGC ((((((....)))..))) | -19.5 kcal/mol | 49.6 °C
GCAATTCCGAAAGGATGC (((..(((....)))))) | -21.5 kcal/mol | 38 °C
GCGCAAGGAAACCTGCAC (.(((.(....).))).) | -17 kcal/mol | 29.3 °C
GCGTTAGGAAACTGACGC ((((.((....)).)))) | -42.5 kcal/mol | 53.6 °C
GCTCGGGGAAACTCGAGC (((((.(....).))))) | -44.2 kcal/mol | 58.5 °C
GATCCCGGCGGGATC ((((((...)))))) | -36.5 kcal/mol | 68.2 °C
GCGTCAGGAAACCGACAC (.(((.(....).))).) | -16 kcal/mol | 27.4 °C
GGATGGCGAAAGCCTTCC (((.(((....))).))) | -24.3 kcal/mol | 56.6 °C
GCATTGGGAAACCAACGC ((.((((....)))).)) | -29.4 kcal/mol | 42.2 °C
GCAGCCGAAAGGCCATGC ((((((....)))..))) | -13.9 kcal/mol | 40.3 °C
GCCTTTGGAAACAAAGAC (.(((((....))))).) | -21.9 kcal/mol | 34.7 °C
CGGTCGGAAACGATCCCG ((((((....)))..))) | -17.9 kcal/mol | 34.9 °C
GTCCCCGGAAACGGGGGC (.(((((....))))).) | -19.5 kcal/mol | 68 °C
GACTACGAAAGTATGTC ((((((....))).))) | -26.2 kcal/mol | 44.7 °C
